Experimental findings from article PMC4627538 (Journal of Diabetes Investigation, 2015) are described below.

Bridge positions count the residues as written; N and C are the ends. Ends that are not written are not given here.

For assay [1], the system named is background proteins (BSA and anti-MGAM antibodies). The assay is described as follows: Phage ELISA, binding of phage clones to background. The method in brief:
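Wells coated overnight at 4°C with anti-MGAM antibodies (5 µg/mL) in PBS, blocked 90 min at room temperature with 2% BSA/PBS, with no MGAM added. 5×10^9 pfu of each phage clone in 0.05% PBST incubated 60 min, then washed five times with 0.1% PBST. Bound phage detected with HRP anti-M13 monoclonal antibody and TMB at A450. Triplicates, mean ± SD.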
Background: ELISA stands for enzyme-linked immunosorbent assay.

Assay [2] relates to maltase glucoamylase (MGAM). Nature of the assay: Phage ELISA, binding of phage clones to MGAM. More on the design: species or system rat. As to conditions: displayed on phage, judged from ELISA signals, Figure 1.

Turning to “CGHHHRDYC (disulfide 1-9 (inferred)) [C2]”, the “binding of phage clones to background proteins” value in assay [1] is reported as “lower background binding”. Further, in assay [2], the “affinity towards the target (MGAM), comparison between phage clones” value is “higher affinity towards the target than those obtained with specific elution”.
In the same order, the values of “CTHYGFRGC (disulfide 1-9 (inferred)) [C1]” are “lower background binding” and “higher affinity towards the target than those obtained with specific elution”.
